The list is not random: actives were taken first. Their share in the collection is about 1.3%.
Diaph act CS: counter-screen for diaphorase-based assays: diaphorase activators and chemical reducers | Diaphorase/resazurin coupled assay, resorufin fluorescence, 16 min; stronger effect = higher value; 1 = vehicle wells, 0 = NADH-free wells | activation factor at 20 µM | 190,000 compounds, 0.005% hits | AID 1229;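 active = diaphorase activity raised at least twofold by the compound at 20 µM; inactive = activation factor below 2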
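Material: purified diaphorase enzyme from Clostridium kluyveri / Medium: HEPES pH 7.4 buffer with MgCl2 and Tween 20 / Schedule: enzyme reaction of 16 min at room temperature / Measured by: resorufin fluorescence, excitation 544 nm, emission 590 nm / Evaluation: rise in resorufin formation, marking diaphorase activation or chemical reduction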
Diaph inh CS: inhibits diaphorase or chemically oxidizes, flagging diaphorase assay artifacts; AID 1217; diaphorase resazurin-to-resorufin fluorescence, NADH, 16 min; bacterial (C. kluyveri) enzyme, not human; 190,000 compounds, 0.69% hits; inhibition, % at 20 µM;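 active = primary screen inhibition at 20 µM above a set limit, cut at about 50% in these data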
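Test system: Clostridium kluyveri diaphorase enzyme / Quantity: diaphorase at 0.14 U/mL in enzyme working solution / Incubation: 16-min room-temperature incubation before reading / Benchmarks: NADH-free wells as positive control, DMSO-only neutral wells / Signal: resorufin fluorescence 544/590 nm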
HKDC1 inhibitor: blocks human hexokinase HKDC1 activity; recombinant HKDC1, G6PDH/diaphorase resazurin coupled fluorescence; 340,000 compounds, 0.16% hits; inhibition, % at 20 µM; Q2TB90; AID 493160;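 active = inhibition above about 35% when tested at 20 µM, limit read from the data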
Target sequence (Q2TB90 whole entry, looked up): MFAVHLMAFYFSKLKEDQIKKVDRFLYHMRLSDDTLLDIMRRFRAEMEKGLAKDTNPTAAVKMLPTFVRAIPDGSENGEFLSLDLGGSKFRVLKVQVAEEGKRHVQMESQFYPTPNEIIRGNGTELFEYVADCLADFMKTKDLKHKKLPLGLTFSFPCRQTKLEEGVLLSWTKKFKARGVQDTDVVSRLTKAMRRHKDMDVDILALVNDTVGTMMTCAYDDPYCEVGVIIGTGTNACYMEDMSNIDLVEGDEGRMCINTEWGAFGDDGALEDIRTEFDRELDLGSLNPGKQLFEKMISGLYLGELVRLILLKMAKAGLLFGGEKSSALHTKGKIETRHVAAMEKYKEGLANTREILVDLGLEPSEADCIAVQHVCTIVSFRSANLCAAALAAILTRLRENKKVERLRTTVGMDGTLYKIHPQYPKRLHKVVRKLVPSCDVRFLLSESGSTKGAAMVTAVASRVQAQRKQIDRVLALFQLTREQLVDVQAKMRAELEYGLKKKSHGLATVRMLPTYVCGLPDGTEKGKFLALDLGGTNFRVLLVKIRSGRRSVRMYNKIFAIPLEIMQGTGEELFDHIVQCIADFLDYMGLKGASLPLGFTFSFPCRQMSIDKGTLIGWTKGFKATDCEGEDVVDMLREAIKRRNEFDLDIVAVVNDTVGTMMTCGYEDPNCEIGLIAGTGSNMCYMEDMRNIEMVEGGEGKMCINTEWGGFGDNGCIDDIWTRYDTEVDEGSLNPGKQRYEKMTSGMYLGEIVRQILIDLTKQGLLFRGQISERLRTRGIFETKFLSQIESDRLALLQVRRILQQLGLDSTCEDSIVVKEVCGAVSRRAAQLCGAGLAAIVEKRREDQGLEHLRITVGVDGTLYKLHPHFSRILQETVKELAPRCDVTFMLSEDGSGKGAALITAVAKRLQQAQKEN
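Assay system: in-house recombinant HK5 (HKDC1) enzyme. Input: HKDC1 at 5 µg/mL. Medium: Tris pH 8.0 buffer with MgCl2, Tween-20, BSA, BME. Dosing: single 20 µM dose. Schedule: 90 min reaction incubation at room temperature, dark. Signal: resazurin-to-resorufin fluorescence via G6PDH and diaphorase coupling, 525/613 nm. Controls: DMSO-enzyme wells negative, buffer-substituted wells positive.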
G6PDH counter: L. mesenteroides G6PDH inhibition counter-screen | Purified L. mesenteroides G6PDH, diaphorase/resazurin coupled fluorescence, 45 min | inhibition, % at 5 µM | 200,000 compounds, 0.12% hits; in the data active = inhibition above about 50%
PfGluPho inh: PfG6PD (Plasmodium falciparum) enzyme inhibition. PfGluPho enzyme, NADPH resazurin-diaphorase fluorescence. inhibition, % at 20 µM. AID 504690. 350,000 compounds, 0.78% hits;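 active = inhibition reaching at least a set limit at 20 µM in the primary screen, cut at about 59% in these data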
PfGluPho conf: confirmation of Plasmodium falciparum G6PD inhibitors | AID 504753 | inhibition, % at 20 µM | recombinant PfGluPho, NADPH-diaphorase-resazurin fluorescence | 2,400 compounds, 34% hits | shares compounds with PfGluPho inh;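 active = inhibition of at least 50% at 20 µM in any single replicate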
Diaphorase 10uM: counter-screen for P. falciparum G6PD inhibitors: diaphorase inhibitors, oxidizers. shares compounds with PfGluPho inh. diaphorase-coupled resazurin reduction, fluorescence, NADPH 10 uM. inhibition, % at 20 µM. 820 compounds, 39% hits;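 active = average inhibition reaching 50% or more with the compound at 20 µM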;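 note: resorufin red fluorescence formed as diaphorase reduces resazurin using NADPH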
Diaph ctr 30uM: counter-screen for P. falciparum G6PD inhibitors: diaphorase inhibitors, oxidizers. shares compounds with PfGluPho inh. Diaphorase/resazurin coupled assay, resorufin fluorescence, 30 uM NADPH. inhibition, % at 20 µM. 820 compounds, 29% hits. AID 504863;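 active = inhibition averaging 50% or more, tested at 20 µM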
Hits are given with their value; n = inactive; x = no result shown.

SMILES | Diaph act CS | Diaph inh CS | HKDC1 inhibitor | G6PDH counter | PfGluPho inh | PfGluPho conf | others
CCCCN1CC(C)(C)[C@H](CC(=O)NC)C1=O | x | x | x | x | n | x
N#C/C(=C\c1cccnc1)C(=O)Nc1ccc(O)cc1F | x | x | n | x | n | x
O=C(NNC(=O)c1ccccc1-n1cccc1)c1cccnc1 | x | x | x | x | n | x
Cc1noc(C)c1NC(=O)N(C)C[C@H]1Oc2ccc(NC(=O)Cn3cnnn3)cc2C(=O)N([C@H](C)CO)C[C@@H]1C | x | x | n | x | n | x
CCOCCCn1c(=N)c(C(N)=S)cc2c(=O)n3cccc(C)c3nc21 | n | n | n | n | 63.8 | n
COc1ccc(-c2csc(NC(=O)CS(=O)(=O)c3ccccc3)n2)cc1 | x | x | n | x | 68 | n
CC(NC(=O)C1CCC(CNS(=O)(=O)c2ccc3c(c2)C(C)(C)C(=O)N3C)CC1)c1ccccc1 (stereo not drawn) | x | x | n | x | n | x
O=C(Nc1ccccc1)c1nnsc1S(=O)c1ccc(Cl)cc1 (stereo not drawn) | n | n | n | n | 64 | n
CC(=O)N1CC[n+]2c(-c3ccc(Cl)cc3Cl)csc21 | n | n | n | n | 59.5 | n
Cc1ccc(S(=O)(=O)SC/C=C/CSS(=O)(=O)c2ccc(C)cc2)cc1 | x | x | n | x | 116 | 66 | Diaphorase 10uM=n;Diaph ctr 30uM=n
CCCCn1c(N)c(N(CC)C(=O)c2c(C)noc2C)c(=O)[nH]c1=O | x | x | n | x | n | x
CSc1ccccc1NC(=O)c1ccccc1 | n | n | n | n | n | x
Cc1ccc(OCCn2cc(/C=C3\C(=O)NN(c4ccccc4)C3=O)c3ccccc32)cc1 | n | n | n | n | 64.6 | n
COc1ccc(/C=N/NC(=O)c2nnn(-c3nonc3N)c2CN(C)c2ccccc2)cc1 | x | x | n | x | n | x
Cc1cc(C)c[n+](C2=C([O-])c3ccccc3C(=O)/C2=N\S(=O)(=O)c2cccs2)c1 | n | n | n | n | 66.1 | 49.6 | Diaphorase 10uM=50.0;Diaph ctr 30uM=n
CC(=O)/C(N=Nc1cc2c(c([N+](=O)[O-])c1C)C(C)(C)CC2(C)C)=C(\C)O | x | x | n | x | n | x
Cc1ccc(C2(c3ccc(C)cc3)CC2C(=O)Nc2ccc([N+](=O)[O-])cc2O)cc1 (stereo not drawn) | n | n | n | n | 93 | n
Cc1ccc(C(=O)Nc2sc(C)c(C)c2C(=O)c2ccccc2)cc1 | n | n | n | n | 81.9 | n
CC(=O)c1cccc(NC(=O)c2ccc(-c3ccccc3[N+](=O)[O-])o2)c1 | n | n | n | n | 60.9 | n
CCN(CC)C(=O)c1c(NC(=O)c2ccccc2)sc(C)c1C | n | n | n | n | n | x
CCN(CC)Cc1cc(Nc2c3ccccc3nc3c4ccccc4n(C)c23)cc(CN(CC)CC)c1O | x | x | n | x | 80 | n
COc1ccc(N(CC(=O)N2CCN(c3ccc(F)cc3)CC2)S(=O)(=O)c2c(C)noc2C)cc1 | x | x | n | x | n | x
Cc1ccc(CNC(=O)c2ccc([N+](=O)[O-])o2)cc1 | n | n | n | n | n | x
COc1cc(C(=O)Nc2sc3c(c2C(=O)O)CCC3)cc(OC)c1OC | x | x | n | x | n | x
Oc1ccc(Cc2ccccc2)c2cccnc12 | x | x | n | x | n | x
SMILES | Diaph act CS | Diaph inh CS | HKDC1 inhibitor | G6PDH counter | PfGluPho inh | PfGluPho conf | others
O=C(CN(Cc1ccc(Br)cc1)S(=O)(=O)c1ccccc1)NCc1cccnc1 | x | x | n | x | 63 | n
Cc1cccc(OCCC(=O)NCC(=O)Nc2cccc(C)c2C)c1 | n | n | n | n | 104.8 | 91.4 | Diaphorase 10uM=80.6;Diaph ctr 30uM=67.0
O=C1C=CC(=O)N1Cc1ccccc1 | x | x | n | x | 71.1 | n
Clc1cccc(-c2nn3c(Cn4cnc5ccccc54)nnc3s2)c1 | n | n | n | n | 62 | n
CCN(CC)CCN(Cc1cc2cc3c(cc2[nH]c1=O)OCCO3)C(=S)NCC1CCCO1 (stereo not drawn) | n | n | n | n | n | x
COc1ccc([N+](=O)[O-])cc1/C=N/NC(=O)/C(=C\c1cccs1)NC(=O)c1ccccc1 | n | n | n | n | 99 | 82 | Diaphorase 10uM=86;Diaph ctr 30uM=70
CN1CCc2c(sc3c2c(=O)n(-c2ccccc2)c2nnc(SCc4ccccc4)n32)C1 | n | n | n | n | 60 | n
COc1ccc(-n2c(=S)[nH]c3[nH]ncc3c2=O)cc1 | x | x | n | x | n | x
CC1CCN(C(=O)CSc2nnc3c(n2)[nH]c2ccccc23)CC1 | x | x | n | x | n | x
O=[N+]([O-])c1cnc(Sc2ccncn2)s1 | x | x | n | x | n | x
CCOC(=O)c1sc(NC(=O)C(C)C)c(C#N)c1C | n | n | n | n | 68 | n
COc1cccc(C2=Nc3cccc4cccc(c34)N2)c1 | n | n | n | n | 73 | n
O=C(CSc1nnc(CNC(=O)c2cccs2)o1)Nc1ccccc1C(F)(F)F | x | x | n | x | n | x
COc1ccccc1N1CCN(CCS(=O)(=O)c2cc(Cl)ccc2Cl)CC1 | x | x | x | x | n | x
CCOC(=O)c1sc(NC(=O)C2=COCCO2)c(C#N)c1C | x | x | n | x | n | x
Cc1ccc(S(=O)(=O)Nc2ccc3c4c(cccc24)CC3)c(C)c1 | x | x | n | x | 73.9 | n
Nc1ccccc1SC(CC(=O)c1ccccc1)c1cccc([N+](=O)[O-])c1 (stereo not drawn) | x | x | x | x | 70 | n
CS(=O)(=O)c1ccc(N)c(SSc2cc(S(C)(=O)=O)ccc2N)c1 | x | x | n | x | 97 | 99 | Diaphorase 10uM=n;Diaph ctr 30uM=n
O=C1CCCC(=O)C1C(c1ccc(Cl)cc1)C1C(=O)CCCC1=O | x | x | n | x | 77 | n
